Data published in ChEMBL document CHEMBL1122278, “Gastric antisecretory 9H-xanthen-9-amines” (1983).

What was measured:
Rattus norvegicus [1] = experiment: Gastric antisecretory activity in pylorus-ligated rat at a concentration of 50 mg/kg perorally, expressed as increase in mean pH.; format: functional; conditions: route oral
Method in brief: (§1)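 Male Carworth Farms rats (270–360 g), fasted 18 h with water; compound in PEG 200 by gavage 1 h before pylorus ligation under ether. Killed 2 h after ligation; juice centrifuged, volume and pH measured, supernatant titrated with NaOH to pH 7.4, output = volume × titre. Mean of six to seven animals against controls.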

Rattus norvegicus [2] = experiment: Gastric antisecretory activity in pylorus ligated rat at a concentration of 50 mg/kg perorally, expressed as % decrease in mean titratable acid output of gastric juice in treated vs. control groups.; format: functional; conditions: route oral; method in brief: as §1
Rattus norvegicus [3] = experiment: Gastric antisecretory activity in pylorus-ligated rat at a concentration of 50 mg/kg po, expressed as increase in mean pH; NS means no significant change; format: functional, organism-based; design: dose 50 mg/kg; method in brief: as §1
Rattus norvegicus [4] = experiment: Gastric antisecretory activity in pylorus ligated rat at a concentration of 50 mg/kg po, expressed as % decrease in mean titratable acid output of gastric juice in treated vs. control groups; NS means no significant change.; format: functional, organism-based; design: dose 50 mg/kg; method in brief: as §1

| SMILES | Delta pH (Rattus norvegicus [1]) | Delta TAO (Rattus norvegicus [2]) | Delta pH (Rattus norvegicus [3]) | Delta TAO (Rattus norvegicus [4]) | ED50 (Rattus norvegicus [4]) |
| --- | --- | --- | --- | --- | --- |
| O=S1(=O)CCC(NC2c3ccccc3Oc3ccccc32)C1 (stereo not given) | 1.5 | 57 | – | – | – |
| c1ccc(CCCNC2c3ccccc3Oc3ccccc32)nc1 | 5.7 | 99 | – | – | – |
| CN1CCC(NC2c3ccccc3Oc3ccccc32)CC1 | 6.4 | 99 | – | – | – |
| c1ccc(NNC2c3ccccc3Oc3ccccc32)cc1 | – | – | Not significant | – | – |
| C=CCNC1c2ccccc2Oc2ccccc21 | 4.4 | – | – | Not significant | – |
| c1ccc2c(c1)Oc1ccccc1C2NCC1CCCCO1 (stereo not given) | 3.6 | 87 | – | – | – |
| CN(C)CC1CCCCN1C1c2ccccc2Oc2ccccc21 (stereo not given) | 5.2 | 95 | – | – | – |
| c1ccc(CCNC2c3ccccc3Oc3ccccc32)nc1 | 5.9 | 99 | – | – | – |
| c1cncc(C2CCCN2C2c3ccccc3Oc3ccccc32)c1 (stereo not given) | 1.8 | 65 | – | – | – |
| c1cnc(NC2c3ccccc3Oc3ccccc32)nc1 | – | 48 | Not significant | – | – |
| c1ccc2c(c1)Oc1ccccc1C2N1CCNCC1 | 5.3 | 98 | – | – | – |
| CN1CCCN(C2c3ccccc3Oc3ccccc32)CC1 | 4.6 | 92 | – | – | – |
| c1ccc2c(c1)Oc1ccccc1C2NCc1ccncc1 | 3.6 | 77 | – | – | – |
| c1cncc(CNC2c3ccccc3Oc3ccccc32)c1 | 4.2 | 94 | – | – | – |
| c1ccc2c(c1)Oc1ccccc1C2Nc1nccs1 | – | – | Not significant | – | – |
| c1ccc2c(c1)Oc1ccccc1C2NC1=NCCS1 | 3.6 | 95 | – | – | – |
| CC(=N)NC1c2ccccc2Oc2ccccc21 | 1.1 | 88 | – | – | – |
| Cc1cc(C)n(C2c3ccccc3Oc3ccccc32)n1 | – | – | Not significant | Not significant | – |
| c1ccc(N2CCN(C3c4ccccc4Oc4ccccc43)CC2)nc1 | – | – | Not significant | – | Not significant |

| SMILES | Delta pH (Rattus norvegicus [1]) | Delta TAO (Rattus norvegicus [2]) | Delta pH (Rattus norvegicus [3]) | Delta TAO (Rattus norvegicus [4]) | ED50 (Rattus norvegicus [4]) |
| --- | --- | --- | --- | --- | --- |
| CN(C)C1CCN(C2c3ccccc3Oc3ccccc32)CC1 | 5.8 | 97 | – | – | – |
| CC(CCCc1ccccn1)NC1c2ccccc2Oc2ccccc21 (stereo not given) | 6.1 | 100 | – | – | – |
| NC1c2ccccc2Oc2ccccc21 | 4.5 | 93 | – | – | – |
| c1ccc(CNC2c3ccccc3Oc3ccccc32)nc1 | 4.8 | 96 | – | – | – |
| c1ccc(CNC2c3ccccc3Oc3ccccc32)cc1 | 1.9 | 69 | – | – | – |
| c1ccc2c(c1)Oc1ccccc1C2NCCN1CCOCC1 | 2.6 | 47 | – | – | – |
| c1cncc(NC2c3ccccc3Oc3ccccc32)c1 | – | – | Not significant | Not significant | – |
| c1ccc(NNC2c3ccccc3Oc3ccccc32)nc1 | 1.4 | 73 | – | – | – |
| CCOC(=O)N1CCN(C2c3ccccc3Oc3ccccc32)CC1 | 2.2 | – | – | – | – |
| CCN1CCCC(N(C)C2c3ccccc3Oc3ccccc32)C1 (stereo not given) | 5.1 | 98 | – | – | – |
| CN(Cc1cccnc1)C1c2ccccc2Oc2ccccc21 | 3.6 | 92 | – | – | – |
| C=CCN(CC=C)C1c2ccccc2Oc2ccccc21 | 1.3 | – | – | – | – |
| c1ccc2c(c1)Oc1ccccc1C2NC1CN2CCC1CC2 (stereo not given) | 2.4 | 65 | – | – | – |
| CC1=NCCN1CCNC1c2ccccc2Oc2ccccc21 | 3 | 88 | – | – | – |
| CS(=O)(=O)NC1c2ccccc2Oc2ccccc21 | – | – | Not significant | Not significant | – |
| NS(=O)(=O)NC1c2ccccc2Oc2ccccc21 | 2 | 87 | – | – | – |
| CCN(CCc1ccccn1)C1c2ccccc2Oc2ccccc21 | 4.3 | 86 | – | – | – |
| O=S(=O)(NC1c2ccccc2Oc2ccccc21)c1ccccc1 | – | – | Not significant | Not significant | – |
